This passage reports Activity results from ChEMBL document CHEMBL1157098, “AMP-activated protein kinase (AMPK) activation by benzofurans and coumestans isolated from Erythrina abyssinica” (J Nat Prod, 2010).

The source made the active and inactive calls. The calls are words filed in the database; no cut-off is given here.

Holding throughout (format): cell-based
Assay [1] concerns the target 5'-AMP-activated protein kinase catalytic subunit alpha-1 (Mus musculus) (UniProt Q5EG47). Kind of assay: Activation of AMPKalpha in differentiated mouse C2C12 cells assessed as phosphorylated-AMPK level at 10 uM after 30 mins by Western blot analysis relative to control. The method, boiled down:
(§1)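 C2C12 myoblasts seeded at 10^5 cells/well and differentiated at confluence in DMEM with 5% horse serum, medium changed every 48 h until myotubes formed. Myotubes exposed to compounds for 30 min, lysed in EBC buffer (50 mM Tris-HCl pH 7.6, 120 mM NaCl, 1 mM EDTA, 0.5% NP-40, 50 mM NaF). About 30 µg protein immunoblotted for phospho-AMPKα Thr172, phospho-ACC Ser79, total AMPK, β-actin.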
In general terms: Immunoblotting shows a protein as a band on a membrane.

Assay [2] has the same target. As to the kind of experiment: Activation of AMPKalpha in differentiated mouse C2C12 cells assessed as phosphorylated-ACC level at 10 uM after 30 mins by Western blot analysis relative to control. The gist of the method: as §1
Assay [3] has the same target. Kind of assay: Activation of AMPKalpha in differentiated mouse C2C12 cells assessed as change in AMPK level at 10 uM after 30 mins by Western blot analysis relative to control. The method, boiled down:
as §1

Sequence of 5'-AMP-activated protein kinase catalytic subunit alpha-1 (Mus musculus) (Q5EG47 whole entry): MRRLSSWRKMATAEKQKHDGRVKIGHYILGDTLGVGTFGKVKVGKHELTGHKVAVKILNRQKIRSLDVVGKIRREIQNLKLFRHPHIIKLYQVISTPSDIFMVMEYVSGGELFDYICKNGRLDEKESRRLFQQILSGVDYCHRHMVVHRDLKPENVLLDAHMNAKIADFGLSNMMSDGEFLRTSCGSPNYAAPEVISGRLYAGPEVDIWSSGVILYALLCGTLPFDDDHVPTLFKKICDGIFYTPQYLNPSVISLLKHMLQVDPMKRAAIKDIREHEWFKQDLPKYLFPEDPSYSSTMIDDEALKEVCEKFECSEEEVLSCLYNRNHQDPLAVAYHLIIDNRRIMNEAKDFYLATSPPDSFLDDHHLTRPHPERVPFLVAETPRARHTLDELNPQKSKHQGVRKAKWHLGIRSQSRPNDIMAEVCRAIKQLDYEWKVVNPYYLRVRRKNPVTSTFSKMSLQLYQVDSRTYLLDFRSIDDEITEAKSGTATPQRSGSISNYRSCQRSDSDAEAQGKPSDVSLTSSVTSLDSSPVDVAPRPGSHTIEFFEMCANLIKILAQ

Consider `COc1cc([C@@H]2COc3cc(O)ccc32)c(OC)cc1O`, for which the result in assay [1], in assay [2] and in assay [3] was inactive.

On to `COc1ccc2c(oc3c4ccc(O)cc4oc(=O)c23)c1CC=C(C)C`, for which the result in assay [1] and in assay [2] was Active. In assay [3], the result was inactive.

Regarding `CC(C)=CCc1cc2c(cc1O)oc(=O)c1c3ccc(O)c(CC=C(C)C)c3oc21`, the outcome in assay [1] and in assay [2] was Active. Further, the outcome in assay [3] was inactive.

For the compound `CC(C)=CCc1cc(-c2oc3c(CC=C(C)C)c(O)ccc3c2C=O)c(O)cc1O`, the outcome in assay [1], in assay [2] and in assay [3] was inactive.

On to `CC(C)=CCc1c(O)ccc2c1oc1c3ccc(O)cc3oc(=O)c21`, for which the result in assay [1] and in assay [2] was Active. In addition, the result in assay [3] was inactive.

For the compound `COc1cc(C2(C=O)COc3cc(O)ccc32)c(OC)cc1O` (stereo not drawn), the result in assay [1], in assay [2] and in assay [3] was inactive.

For the compound `COc1ccc2c(C=O)c(-c3ccc(O)cc3O)oc2c1CC=C(C)C`, the outcome in assay [1] and in assay [2] was Active. In addition, in assay [3], the result was inactive.

As for `CC(C)=CCc1cc(-c2oc3c(CC=C(C)C)c(O)ccc3c2C(=O)O)c(O)cc1O`, in assay [2], the result was Active. Moreover, the outcome in assay [3] was inactive.
